Test results from ChEMBL document CHEMBL4308828, “Fragment Based Optimization of Metabotropic Glutamate Receptor 2 (mGluR2) Positive Allosteric Modulators in the Absence of Structural Information” (J Med Chem, 2018).

Experiments:
[1] = target: Metabotropic glutamate receptor 2 (Homo sapiens, UniProt Q14416); test: Positive allosteric modulation of human mGluR2 expressed in human Chem1 cells assessed as increase in glutamate-induced intracellular calcium influx preincubated for 30 mins followed by glutamate addition by calcium-5 dye based fluorometric assay; type: functional, cell-based
Chain of Metabotropic glutamate receptor 2 (Q14416 whole entry): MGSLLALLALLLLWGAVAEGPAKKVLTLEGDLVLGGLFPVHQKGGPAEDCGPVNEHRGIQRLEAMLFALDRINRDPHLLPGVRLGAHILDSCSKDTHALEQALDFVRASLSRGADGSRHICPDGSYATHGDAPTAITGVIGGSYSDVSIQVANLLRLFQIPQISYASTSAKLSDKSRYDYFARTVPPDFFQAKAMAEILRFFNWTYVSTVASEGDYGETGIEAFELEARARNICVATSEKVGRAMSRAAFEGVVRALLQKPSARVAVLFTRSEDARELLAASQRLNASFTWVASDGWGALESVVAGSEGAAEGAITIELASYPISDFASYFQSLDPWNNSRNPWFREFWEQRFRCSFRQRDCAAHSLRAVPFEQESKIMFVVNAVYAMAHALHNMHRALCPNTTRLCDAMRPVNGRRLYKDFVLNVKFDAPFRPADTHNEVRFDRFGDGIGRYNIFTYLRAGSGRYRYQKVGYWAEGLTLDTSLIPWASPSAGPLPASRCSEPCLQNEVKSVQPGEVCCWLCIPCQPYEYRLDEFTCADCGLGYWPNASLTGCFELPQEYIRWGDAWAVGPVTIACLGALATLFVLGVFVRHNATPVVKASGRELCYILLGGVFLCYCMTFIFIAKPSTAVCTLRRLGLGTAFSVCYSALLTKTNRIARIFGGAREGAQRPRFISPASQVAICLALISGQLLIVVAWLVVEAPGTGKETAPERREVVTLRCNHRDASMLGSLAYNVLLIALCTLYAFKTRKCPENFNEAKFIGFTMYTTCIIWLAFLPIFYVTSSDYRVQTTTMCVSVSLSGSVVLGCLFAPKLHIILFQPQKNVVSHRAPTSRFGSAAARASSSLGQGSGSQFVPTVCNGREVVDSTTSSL
Outline: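 Chem-1 cells stably expressing human mGlu2, 30000 cells/well, overnight at 37 °C. Loaded with Calcium 5 dye (30 min, 37 °C) in buffer with GPT/pyruvate, washed, then compound or vehicle 30 min at 37 °C. Glutamate at EC5-EC20 added after 20 s baseline; fluorescence 485/525 nm read 40 s. ΔF/F from multiple wells; sigmoid fits give EC50, three independent experiments. Final DMSO 1%.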

[2] = Intrinsic clearance in human liver microsomes at 2.5 uM; type: ADME, Microsome
Outline: (§1)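 Liver microsomes (0.5 mg/mL) of human, Wistar rat or NMRI mouse; compound 2.5 μM initial, incubated for various times. Intrinsic clearance (mL/min·g liver) taken as rate of compound consumption under first-order conditions, Clint = Vmax/KM or V/S when S ≪ KM.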

[3] = Intrinsic clearance in Wistar rat liver microsomes at 2.5 uM; type: ADME, Microsome; outline: as §1
[4] = Intrinsic clearance in NMRI mouse liver microsomes at 2.5 uM; type: ADME, Microsome; outline: as §1
[5] = Plasma concentration in mouse at 30 mg/kg, po; type: ADME, organism-based; conditions: in vivo
Outline: (§2)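 Mice dosed orally at 30 mg/kg; plasma, brain and unbound plasma concentrations measured.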

[6] = Drug uptake in mouse brain at 30 mg/kg, po; type: ADME, organism-based; conditions: in vivo, read-out: Drug uptake; outline: as §2
[7] = Unbound plasma concentration in mouse at 30 mg/kg, po; type: ADME, organism-based; conditions: in vivo; outline: as §2
Mus musculus = test: Antipsychotic activity in ip dosed ddY mouse assessed as inhibition of PCP-induced hyperlocomotion pretreated followed by PCP addition measured after 60 mins by passive infrared sensor method; type: functional
Outline: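 Male ddY mice, 6 weeks old, acclimated 60 min in test cage, dosed i.p., then immediately PCP 2.5 mg/kg s.c.; locomotor activity recorded 60 min by passive infrared sensor system; ED50 reported.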

SMILES | EC50 [1] [nM] | Intrinsic clearance [2] [mL/min/g] | Intrinsic clearance [3] [mL/min/g] | Intrinsic clearance [4] [mL/min/g] | concentration [5] [µM] | concentration [6] [µM] | Cp(f) [7] [µM] | ED50 (Mus musculus) [mg/kg]
Fc1ccc(-c2ccc(Cn3nnc4ccccc43)cc2)c(F)c1 | 71 | 0.9 | 6.4 | 2.3 | – | – | – | –
Brc1ccc(Cn2nnc3c(Br)cccc32)cc1 | 14 | 0.4 | 2.2 | 2.6 | – | – | – | –
Fc1cccc(Cn2nnc3c(Br)cccc32)c1 | 18 | 1.8 | 1.6 | 1.3 | – | – | – | –
Fc1cc(Cl)ccc1-c1ccc(Cn2nnc3c(C(F)(F)F)cccc32)cn1 | 13 | 0.04 | 0.2 | 0.1 | – | – | – | –
N#Cc1cccc2c1nnn2Cc1ccc(-c2ccc(Cl)cc2F)nc1 | 33 | 0.05 | 0.1 | 1.6 | – | – | – | –
CCn1nnc2c(Br)cccc21 | 2240 | – | – | – | – | – | – | –
FC(F)(F)c1cc(Br)c2nnn(CC3CC3)c2c1 | 140 | 0.1 | 0.2 | 7.7 | – | – | – | –
Brc1cc(Br)c2nnn(CC3CC3)c2c1 | 50 | 0.6 | 2.3 | 15.3 | – | – | – | –
Fc1cccc2c1nnn2CC1CC1 | 1070 | – | – | – | – | – | – | –
CCCCn1nnc2c(Br)cccc21 | 60 | 9.5 | 4.4 | 8.3 | – | – | – | –
Clc1cc(Br)c2nnn(CC3CC3)c2c1 | 60 | 0.5 | 1.1 | 11.4 | – | – | – | –
Brc1ccc(Cn2nnc3c(Br)cccc32)cn1 | 210 | – | – | – | – | – | – | –
Brc1cccc2c1nnn2CC1CC1 | 70 | 1.3 | 0.6 | 7.7 | – | – | – | –
Brc1cccc2c1nnn2Cc1ccccc1 | 80 | 4.7 | 2 | 2.3 | – | – | – | –
CC(C)Cn1nnc2c(Br)cccc21 | 140 | 4.2 | 4 | 3.5 | – | – | – | –
Clc1ccc(-c2ccc(Cn3nnc4ccccc43)cn2)cc1 | 70 | 0.2 | 1 | 3.8 | – | – | – | –
Brc1cccc2c1nnn2CC1CCCC1 | 30 | 7.9 | 14.6 | 11.4 | – | – | – | –
Fc1cc(Cl)ccc1-c1ccc(Cn2nnc3c(Br)cccc32)cn1 | 6 | 0.1 | 0.4 | 3.8 | 20 | 7.1 | 0.081 | 47
CCCn1nnc2c(Br)cccc21 | 270 | 4.7 | 0.8 | 7.7 | – | – | – | –
Fc1cc(Cn2nnc3c(Br)cccc32)ccc1Cl | 18 | 0.4 | 3.1 | 2.2 | – | – | – | –
Fc1cc(Br)c2nnn(CC3CC3)c2c1 | 70 | 0.4 | 0.5 | 5.7 | – | – | – | –
Fc1ccccc1-c1ccc(Cn2nnc3ccccc32)cn1 | 600 | – | – | – | – | – | – | –
Clc1ccc(Cn2nnc3c(Br)cccc32)cn1 | 290 | – | – | – | – | – | – | –
FC(F)(F)c1ccc(-c2ccc(Cn3nnc4ccccc43)cc2)c(Cl)c1 | 37 | 0 | 0.5 | 0.4 | – | – | – | –

SMILES | EC50 [1] [nM] | Intrinsic clearance [2] [mL/min/g] | Intrinsic clearance [3] [mL/min/g] | Intrinsic clearance [4] [mL/min/g] | concentration [5] [µM] | concentration [6] [µM] | Cp(f) [7] [µM] | ED50 (Mus musculus) [mg/kg]
Fc1ccc(Cn2nnc3c(Br)cccc32)c(Cl)c1 | 190 | 1.8 | 3.5 | 3 | – | – | – | –
Clc1ccc(-c2ccc(Cn3nnc4ccccc43)cc2)c(Cl)c1 | 79 | 0.6 | 1.4 | 1.3 | – | – | – | –
Fc1ccc(-c2ccc(Cn3nnc4ccccc43)cc2)c(Cl)c1 | 118 | 0.7 | 2.6 | 1.5 | – | – | – | –
Fc1ccc2c(c1)nnn2Cc1ccc(-c2ccc(Cl)cc2F)nc1 | 68 | 0.1 | 0.5 | 0.7 | – | – | – | –
Fc1ccc(Cn2nnc3c(Br)cccc32)cc1 | 15 | 1.2 | 1 | 1 | – | – | – | –
c1ccc(Cn2nnc3ccccc32)cc1 | 3000 | 7.9 | 1.2 | 1 | – | – | – | –
N#Cc1cccc2c1nnn2CC1CC1 | 620 | – | – | – | – | – | – | –
Clc1cccc2c1nnn2CC1CC1 | 90 | 4.2 | 0.5 | 5.7 | – | – | – | –
Cn1nnc2c(Br)cccc21 | > 5000 | – | – | – | – | – | – | –
Fc1cc(Cl)ccc1Cn1nnc2c(Br)cccc21 | 23 | 0.5 | 3.8 | 1.3 | – | – | – | –
Brc1ccc(Cn2nnc3c(Br)cccc32)nc1 | 180 | 0.3 | 0.7 | 1.1 | – | – | – | –
COc1cc(Br)c2nnn(CC3CC3)c2c1 | 730 | – | – | – | – | – | – | –
c1ccc(-c2ccc(Cn3nnc4ccccc43)cc2)cc1 | 155 | 7.9 | 12.6 | 11.4 | – | – | – | –
Fc1ccc2nnn(Cc3ccc(-c4ccc(Cl)cc4F)nc3)c2c1 | 86 | 0.1 | 1 | 2.2 | – | – | – | –
Fc1cc(Cl)ccc1-c1ccc(Cn2nnc3ccccc32)cc1 | 28 | 0.4 | 1.3 | 1.1 | – | – | – | –
COc1cccc2c1nnn2CC1CC1 | 400 | 1.8 | 0.8 | 8.3 | – | – | – | –
Brc1cccc2c1nnn2CC1CCC1 | 20 | 8.7 | 12 | 11.4 | – | – | – | –
Brc1cccc2c1nnn2CC1CCCCC1 | 10 | 11.9 | 16.2 | 15.3 | – | – | – | –
Fc1ccccc1Cn1nnc2c(Br)cccc21 | 64 | 0.2 | 1.8 | 1.7 | – | – | – | –
Fc1cc(Cl)ccc1-c1ccc(Cn2nnc3ccccc32)nc1 | 141 | 0.8 | 2.3 | 1.6 | – | – | – | –
Fc1cc(Cl)ccc1-c1ccc(Cn2nnc3c(F)cccc32)cn1 | 27 | 0.1 | 0.6 | 2.2 | – | – | – | –
Clc1ccc(Cn2nnc3c(Br)cccc32)cc1 | 17 | 0.6 | 2.2 | 2 | – | – | – | –
Fc1cc(C(F)(F)F)ccc1-c1ccc(Cn2nnc3ccccc32)cc1 | 29 | 0.1 | 0.4 | 1.2 | – | – | – | –
